Measured values taken from ChEMBL document CHEMBL1140415, “Synthesis, anti-HIV activity, and metabolic stability of new alkenyldiarylmethane HIV-1 non-nucleoside reverse transcriptase inhibitors” (J Med Chem, 2005).

Key:
[1] = system: Human immunodeficiency virus 1; assay: In vitro anti-HIV activity against HIV-1RF infected in CEM-SS cells using MTS cytoprotection assay; assay type: functional, organism-based; conditions: Human immunodeficiency virus 1, CEM-SS
[2] = biological target: Human immunodeficiency virus type 1 reverse transcriptase (Human immunodeficiency virus 1, UniProt Q72547); assay: Inhibition of recombinant HIV-1 reverse transcriptase activity
CEM-SS = assay: Cytotoxic concentration against mock infected in CEM-SS cells; assay type: functional; conditions: Homo sapiens
Outline: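 Mock-infected CEM-SS cells, tested alongside the HIV-1 RF cytoprotection (MTS) assay. Data come from triplicate tests.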

[3] = system: Human immunodeficiency virus 1; assay: In vitro anti-HIV activity against HIV-1 IIIB infected in MT-4 cells using MTT assay; assay type: functional, organism-based; conditions: Human immunodeficiency virus 1, MT4
Outline: (§1)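 MT-4 cells infected with HIV-1 strain IIIB or HIV-2 strain ROD. Protection from viral cytopathicity was read by MTT. Triplicate tests.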

[4] = system: Human immunodeficiency virus 2; assay: In vitro anti-HIV activity against HIV-2ROD infected in MT-4 cells using MTT assay; assay type: functional, organism-based; conditions: Human immunodeficiency virus 2, MT4; outline: as §1
MT4 = assay: Cytotoxic concentration against mock infected in MT-4 cells; assay type: functional; conditions: Homo sapiens
Outline: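 Uninfected (mock-infected) MT-4 cells, run alongside the MTT antiviral assay. Triplicate tests.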

[5] = In vitro hydrolytic stability in rat plasma, expressed as t1/2; assay type: ADME, cell-free
Outline: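 1,1-Diphenylethylene (2.1–5.1 mg) or benzophenone (2.1 mg) served as internal standard. Hydrolysis of the methyl ester was followed, and t1/2 is given in min ± SD from triplicate tests.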

[6] = In vitro hydrolytic stability in rat plasma, expressed as t1/2; Not hydrolyzed; assay type: ADME, cell-free
Outline: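 Compounds (4.3–9.3 mg) were incubated in rat plasma in vitro. 1,1-Diphenylethylene (2.1–5.1 mg) or benzophenone (2.1 mg) served as internal standard. Hydrolysis of the methyl ester was followed, and t1/2 is given in min ± SD from triplicate tests.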

Row | IC50 [2] | half-life [5] | T1/2 [6] | Compound | EC50 [1] | CC50 (CEM-SS) | EC50 [3] | EC50 [4] | CC50 (MT4)
1 | 0.074 µM |  |  | COC(=O)CCC/C=C(/c1ccc(OC)c(OC)c1)c1cc(C)c(OC)c(C(=O)OC)c1 | 0.21 µM | 1.14 µM |  |  | 
2 |  |  |  | COC(=O)c1cc(C(=CCCN2CCOC2=O)c2cc(Br)c(OC)c(C(=O)OC)c2)cc(Br)c1OC | 0.02 µM |  |  |  | 
3 | > 100 µM | 46.2 s |  | COC(=O)CCC/C=C(/c1cc(Cl)c(OC)c(C(=O)OC)c1)c1cc(Cl)ccc1OC | > 100 µM | 9.3 µM | > 5.41 µM | > 5.41 µM | 5.41 µM
4 | > 100 µM | 58.8 s |  | COC(=O)CCC/C=C(/c1cc(C)c(OC)c(C(=O)OC)c1)c1cc(Cl)ccc1OC | > 100 µM | 15.5 µM | > 13.8 µM | > 13.8 µM | 13.8 µM
5 | 55.3 µM | 261 s |  | COC(=O)CCC/C=C(/c1cc(F)cc(C(F)(F)F)c1)c1cc(C)c(OC)c(C(=O)OC)c1 | 7.3 µM | 12 µM | 2.54 µM | 10.6 µM | 113 µM
6 | 7.58 µM | 25.2 s |  | COC(=O)CCC/C=C(\c1cccc(C#N)c1)c1cc(Cl)ccc1OC | 7 µM | 16.3 µM | 9.11 µM | > 67.6 µM | ≥ 45.2 µM
7 | > 100 µM | 28.2 s |  | COC(=O)CCC/C=C(\c1cc(C)c(OC)c(C(=O)OC)c1)c1cc(Cl)ccc1OC | > 100 µM | 8.3 µM | > 18.8 µM | > 14.5 µM | 18.8 µM
8 | > 100 µM |  |  | COC(=O)CCC/C=C(\c1cc(F)cc(C(F)(F)F)c1)c1cc(Cl)c(OC)c(C(=O)OC)c1 | > 100 µM | 16.1 µM |  |  | 
9 | 97.8 µM |  | Not hydrolyzed | COc1ccc(/C(=C\CCN2CCOC2=O)c2cc(F)cc(C(F)(F)F)c2)cc1OC | > 100 µM | 14.5 µM | > 18.5 µM | > 13.4 µM | 18.5 µM
10 | > 100 µM |  | Not hydrolyzed | COc1ccc(/C(=C\CCN2CCOC2=O)c2cc(F)ccc2C(F)(F)F)cc1OC | > 100 µM | 26.7 µM |  |  | 
11 | 8.2 µM | 28.8 s |  | COC(=O)CCC/C=C(/c1cc(C)c2on(C)c(=O)c2c1)c1cc(Cl)ccc1OC | > 100 µM | 13 µM | > 28.8 µM | > 28.8 µM | > 28.8 µM
12 | > 100 µM | 52.2 s |  | COC(=O)CCC/C=C(\c1cc(F)cc(C(F)(F)F)c1)c1cc(C)c2on(C)c(=O)c2c1 | > 100 µM | 16.8 µM | > 35.7 µM | > 43.2 µM | 39.8 µM
13 | 0.84 µM | 42.6 s |  | COC(=O)CCC/C=C(\c1cccc(C#N)c1)c1cc(C)c(OC)c(C(=O)OC)c1 | > 100 µM | 23.3 µM | 12.8 µM | > 169 µM | 153 µM
14 | 5.7 µM | 87.6 s |  | COC(=O)CCC/C=C(\c1cccc(C#N)c1)c1cc(C)c2onc(OC)c2c1 | > 100 µM | 0.8 µM | > 2.05 µM | > 5.63 µM | 4.69 µM
15 | 15.7 µM | 563 s |  | COC(=O)c1cc(/C(=C\CCN2CCOC2=O)c2cc(F)cc(C(F)(F)F)c2)cc(C)c1OC | 8.3 µM | 15 µM | 9.6 µM | > 22.6 µM | 24.7 µM
16 | 0.75 µM | 26.4 s |  | COC(=O)CCC/C=C(\c1cccc(C#N)c1)c1cc(Cl)c(OC)c(C(=O)OC)c1 | 7.1 µM | 20.2 µM | 8.55 µM |  | 213 µM
17 | 1 µM | 346 s |  | COC(=O)c1cc(/C(=C\CCN2CCOC2=O)c2ccc(OC)c(OC)c2)cc(C)c1OC | > 100 µM | 0.49 µM | > 1.05 µM | > 1.05 µM | 1.05 µM
18 | > 100 µM | 47.4 s |  | COC(=O)c1cc(C(=CCCN2CCOC2=O)c2ccc(OC)c(OC)c2)cc(C)c1OC | > 100 µM | 4.79 µM | > 33.8 µM | > 35.4 µM | 82.5 µM
19 | 0.9 µM |  |  | COC(=O)CCC/C=C(\c1cc(F)cc(C(F)(F)F)c1)c1cc(C)c2onc(OC)c2c1 |  |  |  |  | 
20 | > 100 µM |  |  | COC(=O)CCC/C=C(\c1cc(F)cc(C(F)(F)F)c1)c1cc(C)c(OC)c(C(=O)OC)c1 | > 5 µM | > 5 µM | > 5.51 µM | > 5.89 µM | 5.7 µM
